Screening data from PubChem BioAssay.
PMI act satM6P = PMI (human) activation, high substrate. P34949. coupled PMI enzyme assay, resazurin fluorescence, 20 min; active compounds read high; 1 = untreated enzyme, 0 = substrate-free blank. activation factor at 20 µM. 190,000 tested, 0.34% active. AID 1216;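 active = activation factor of 2 or more at 20 µM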
Target sequence (P34949 whole entry, looked up): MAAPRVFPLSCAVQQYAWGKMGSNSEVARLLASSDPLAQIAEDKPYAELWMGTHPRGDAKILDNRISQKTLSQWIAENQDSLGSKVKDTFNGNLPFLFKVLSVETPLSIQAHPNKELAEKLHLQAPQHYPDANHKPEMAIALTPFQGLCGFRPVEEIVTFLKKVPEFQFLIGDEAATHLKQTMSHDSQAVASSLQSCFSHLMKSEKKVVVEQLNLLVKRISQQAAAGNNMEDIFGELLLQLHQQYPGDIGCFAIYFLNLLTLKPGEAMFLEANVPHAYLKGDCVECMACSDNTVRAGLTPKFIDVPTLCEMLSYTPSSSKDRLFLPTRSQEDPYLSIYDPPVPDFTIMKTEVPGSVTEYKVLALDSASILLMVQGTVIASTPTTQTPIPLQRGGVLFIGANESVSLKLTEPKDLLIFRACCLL
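Material: human phosphomannose isomerase with PGI, G6PDH, diaphorase coupling enzymes. Quantity: 15 ng/mL PMI. Medium: HEPES pH 7.4 buffer with MgCl2 and Tween-20. Reagent: Near-saturating mannose-6-phosphate, 1.0 mM. Compound: 20 µM single dose. Times: enzyme reaction with compound 20 min at room temperature. Detection: resorufin fluorescence at Ex 544/Em 590 nm.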
Diaphorase act = diaphorase activation or chemical reduction counter-screen | Diaphorase/resazurin coupled assay, resorufin fluorescence, 16 min; active compounds read high; 1 = vehicle wells, 0 = NADH-free wells | activation factor at 20 µM | 190,000 tested, 0.005% active;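 active = diaphorase activity raised at least twofold by the compound at 20 µM; inactive = activation factor below 2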
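test system = bacterial diaphorase enzyme (C. kluyveri) | quantity = enzyme 0.07 U/mL final | reagent = NADH substrate 0.114 mM plus resazurin dye 0.1 mM, final | incubation = 16 min enzyme reaction, ambient temperature | buffer or medium = HEPES pH 7.4 buffer with MgCl2 and Tween 20 | signal = fluorescence of resorufin, 544 nm excitation, 590 nm emission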
PMI activator = phosphomannose isomerase (human) activation; P34949; AID 1214; activation factor at 20 µM; purified human PMI, coupled resazurin fluorescence, 20 min; active compounds read high; 1 = vehicle control, 0 substrate-free wells; 190,000 tested, 0.005% active;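 active = activation factor of 2 or more at 20 µM, relative to plate controls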
WT yeast gro inh = growth inhibition of WT yeast, mitochondrial fusion screen | inhibition, % at 10 µM | mitochondrial fusion phenotypic screen, WT strain | 190,000 tested, 2.1% active; in the data active = inhibition above about 58%; tested in S. cerevisiae
L major viab = reduces viability of Leishmania major promastigotes. resazurin fluorescence viability. inhibition, % at 10 µM. AID 1063. 200,000 tested, 9% active; in the data active = inhibition above about 50%;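 note: promastigotes grown with compound for 44 hours at 28 °C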
Active calls of the source: *; / = no result given. Hits are enriched below; roughly 10% of the tested compounds scored in any of these assays.

SMILES	PMI act satM6P	Diaphorase act	PMI activator	WT yeast gro inh	L major viab
COc1ccccc1CNC(=O)C(Cc1c[nH]c2ccccc12)NC(=O)OCc1ccccc1 (centres undefined)	0.9	0.7	0.8	-5	99*
COC(=O)c1ccc(Oc2nc(Nc3ccc(C)c(C)c3)nc(N(C)C)n2)cc1	0.9	0.8	0.9	31	74*
O=C(COC(=O)[C@H](Cc1ccccc1)NC(=O)c1ccco1)NCc1ccccc1	0.9	0.8	0.9	-16	1
CCn1c(-c2ccccc2)c(C(=O)CCl)c2ccccc21	1	0.9	1.1	17	99*
Cc1ccccc1NC(=O)/C=C/c1ccc([N+](=O)[O-])s1	0.9	0.9	1	-6	82*
O=C(CN1CCN(Cc2ccc(Cl)cc2)CC1)N/N=C/c1c[nH]c2ccccc12	1	0.8	1	9	14
CCCCN1CCc2c([nH]c3ccccc23)C1=O	1	0.9	0.9	-14	-7
O=[N+]([O-])c1ccc(S(=O)(=O)CC(CN2CCOCC2)N2CCOCC2)cc1 (centres undefined)	1	1.1	1	-6	6
O=C(CSc1nc(-c2ccccc2)cs1)NCCN1C(=O)CSC1=O	0.9	0.9	1	-6	1
CCCCc1ccc(S(=O)(=O)N2CCN(C(=O)c3ccco3)CC2)cc1	1	0.9	0.9	16	-4
Cc1cc2ncn(-c3ncnc4sc5c(c34)CCC(C)C5)c2cc1C (centres undefined)	1	0.9	1	47	1
O=C(/C=C/c1ccccc1)NCCSCc1ccc(Cl)cc1	1	0.9	0.9	5	3
CCCSc1nc2cc(C)c(C)cc2n1CC(C)O (centres undefined)	2.3*	0.9	1.6	-14	4
CCc1cc2c(=O)c(-c3cnn(-c4ccccc4)c3)c(C(F)(F)F)oc2c(CN(C)C)c1O	1.1	1.1	1.1	6	2
COC(=O)c1ccc(Cn2nc(C)cc2C)cc1	1.1	1	1.1	-23	-6
O=P(c1ccccc1)(c1ccccc1)c1nc(-c2ccc(Cl)cc2)oc1N1CCOCC1	1	0.8	1	-8	28
Cc1cnc(C(=O)Nc2nnc(SCc3c(Cl)cccc3Cl)s2)cn1	1	0.9	1.1	64	56*
COc1ccc(Cn2c(C3CC3)nc3ccc(NC(=O)C4CC4)cc3c2=O)cc1	1.1	1	1.1	-12	10
Cc1ccc(CNC(=O)CN(C)S(=O)(=O)c2cccs2)cc1	1	1	1.1	4	1
CCOC(=O)C1=C(C)N=c2s/c(=C\c3ccncc3)c(=O)n2C1c1ccc2c(c1)OCO2 (centres undefined)	0.9	0.8	0.8	12	99*
O=C(/C(=C/O)N=Nc1ccc(Cl)cc1)c1ccncc1	1	0.9	0.9	20	100*
CN1CCC2(CC1)N=C(c1ccc(F)cc1)C(=S)N2C(=O)c1ccc(C(C)(C)C)cc1	1.1	1	1	2	0
C/C(=N\NC(=O)c1cccc(N/N=C(\C)c2ccncc2)c1)c1ccncc1	2.5*	1	1.7	-2	-2
Cc1cccc(C(=O)c2cnc3ccccc3c2-c2ccccc2)c1	1	1	1	62*	21
COc1cccc(CN(Cc2ccco2)S(=O)(=O)c2ccc(S(=O)(=O)NCc3ccccc3)cc2)c1OC	0.9	0.8	0.8	8	97*
SMILES	PMI act satM6P	Diaphorase act	PMI activator	WT yeast gro inh	L major viab
CCOC(=O)N1CCN(C(=O)CC(C(=O)N2CCc3ccccc32)n2ccnc2)CC1 (centres undefined)	1	1	1	1	83*
O=C(NCC1CCCO1)c1cc(C(=O)C2CCCCC2)c[nH]1 (centres undefined)	1	0.9	1	3	3
CCC(C)NC(=O)Cn1c(=O)sc2ccccc21 (centres undefined)	1.1	1.1	1.2	-10	-2
COc1ccc(S(=O)(=O)N2CCCCC2)cc1NC(=O)CSc1nccn1C	1.1	1	1	-12	99*
CCOC(=O)C(=NC(C)CC)NNc1ccc(Br)cc1 (centres undefined)	2.7*	0.9	1.6	70*	-11
CCS(=O)(=O)Nc1ccc(-c2cc(-c3ccccc3)c3cc(C)ccc3n2)cc1	0.9	0.9	0.8	90*	31
O=C(OC(C(=O)Nc1cccc(C(F)(F)F)c1)c1ccccc1)C1CCCCC1 (centres undefined)	0.9	0.8	0.8	62*	6
O=C(O)C(Cc1c[nH]c2ccccc12)NS(=O)(=O)c1ccc(Cl)cc1 (centres undefined)	1	0.9	1.1	1	8
Cc1ccc(C(=O)CSc2nnc(N)s2)c(C)c1	1.4	0.9	1.5	10	-4
O=C(/C=C/c1c(Cl)cccc1Cl)Nc1ccncc1	0.9	0.7	0.9	17	98*
C=CCNC(=O)Nc1ccc(Cl)cn1	1	0.9	1	14	-6
O=C(O)C1CN(c2ncccc2[N+](=O)[O-])C1	0.7	0.8	1	-5	-6
CCOC(=O)c1cccc(-n2c(C)cc(C=O)c2C)c1	1	0.8	1	-9	0
C=CCNC(=O)COc1ccc(S(=O)(=O)Nc2ccc(OCC)cc2)cc1	0.9	0.9	0.9	-25	60*
O=C(CN(Cc1ccccc1)S(=O)(=O)c1ccc(S(=O)(=O)N2CCOCC2)cc1)Nc1ccccc1	1.1	1	1.1	-3	-4
Cc1ccc2cccc(OCCOCCOc3ccccc3Br)c2n1	0.6	0.9	1	28	67*
COc1ccc(C)cc1NC(=O)NC1CCN(Cc2ccccc2)CC1	0.9	0.9	0.9	8	65*
Cc1ccc(Cl)cc1N1CCN(CC(=O)Nc2ccc(CN3CCCCC3)cc2)CC1	0.9	0.9	0.9	45	98*
CCN(CC)CCCOc1ccc(C)cc1Br	1.1	1	1.1	-4	94*
O=C(CCC(=O)N1CCN(S(=O)(=O)c2ccc3ccccc3c2)CC1)Nc1cc(Cl)cc(Cl)c1	1	1	0.9	-8	63*
Cc1nccn1-c1cc(C(C)(C)C)nc2c(-c3ccccc3)cnn12	0.9	0.8	0.9	-2	67*
COc1ccccc1-c1nnc(NC(=O)CSc2nncn2C)s1	1	0.9	1	-1	-3
CCOC(=O)c1cnc2c(N=Nc3ccccc3)c(N)nn2c1N	1.1	0.9	1	2	68*
COc1cccc(NC(=S)N(CCc2c(C)[nH]c3ccccc23)Cc2cccs2)c1	1	0.9	1	34	25
O=C1/C(=C/c2cccnc2)Sc2ccccc21	0.8	0.9	0.9	4	83*
